Measured values gathered from unrelated publications.
Lines come from different studies, so protocols differ.
CDK18 with cyclin Y: Cyclin-dependent kinase 18, with cyclin Y (CDK18, Homo sapiens, UniProt Q07002)
CDK18: Cyclin-dependent kinase 18 (CDK18, Homo sapiens, UniProt Q07002)

target | observed | action | technique | concentration | measurement | result | Compound
CDK18 with cyclin Y | enzyme activity | inhibitor |  | 1 µM | remaining activity | 103% | COc1cc(Cl)c(C(=O)N[C@@H](CN[C@H]2CC[C@@H](N)CC2)Cc2ccc(C#N)cc2)cc1-c1ccc(CN[C@H](C)c2ccc(C)cc2)o1
CDK18 | cell-free assay |  | competition with immobilised ligand | 1 µM | remaining binding | 100% | O=C(NS(=O)(=O)c1ccc(NCC2CCOCC2)c([N+](=O)[O-])c1)c1ccc(N2CCN(Cc3ccc(C(F)(F)F)cc3-c3ccc(Cl)cc3)CC2)cc1Oc1cnc2[nH]ccc2c1
CDK18 with cyclin Y | enzyme activity | inhibitor |  | 1 µM | activity vs control | 82% | Cc1ccc(C(=O)NCc2ccsc2)cc1C#Cc1cn(C(C)C)c2ncnc(N)c12
CDK18 with cyclin Y | enzyme activity | inhibitor |  | 10 µM | remaining activity | 119% | Cc1sc(C(=O)NC2COC2)cc1-n1cc(NC(=O)Nc2c(F)cccc2Cl)cn1
CDK18 | enzyme activity | inhibitor |  | 23.5 nM | remaining activity | 89% | Cc1ccc(C(=O)Nc2ccc(CN3CCN(C)CC3)c(C(F)(F)F)c2)cc1C#Cc1cnc2cccnn12
CDK18 with cyclin Y | enzyme activity | inhibitor |  | 5 µM | remaining activity | 101% | O=C(Nc1cnn(-c2csc(C(=O)NC3COC3)c2)c1)Nc1ccccc1Cl
CDK18 | binding |  | competition with immobilised ligand | 10 µM | binding vs control | 62% | O=[N+]([O-])c1cccc2[nH]c(CNc3nc(N4CCOCC4)nc4c3ncn4-c3ccsc3)nc12
CDK18 | cell-free assay |  | competition with immobilised ligand | 1 µM | remaining binding | 100% | CSc1cccnc1N1CCN(Cc2nc3ccccc3[nH]2)CC1
CDK18 | binding |  | competition with immobilised ligand | 10 µM | binding vs control | 37% | Fc1cccc(-n2cnc3c(NCc4nc5c(F)c(F)ccc5[nH]4)nc(N4CCOCC4)nc32)c1
CDK18 | cell-free assay | inhibitor |  | 20 µM | remaining signal | 0.1% | Nc1ncnc2occ(-c3ccc(NC(=O)Nc4cc(C(F)(F)F)ccc4F)cc3)c12
CDK18 with cyclin Y | enzyme activity | inhibitor |  | 1 µM | inhibition | 1% | CN1CC(Oc2cnc(C#N)cc2-c2ccn3nc(NC(=O)C4CC4)cc3c2)C1
